The source of these data is ChEMBL document CHEMBL1641407, “Imidazo[4,5-d]thiazolo[5,4-b]pyridine based inhibitors of IKK2: synthesis, SAR, PK/PD and activity in a preclinical model of rheumatoid arthritis” (Bioorg Med Chem Lett, 2011).

In series [1] the test system is Canis familiaris. The series can be described thus: Total AUC in dog at 2 mg/kg, iv. The conditions noted are these: in vivo. The arrangement: time AUCmax, dose 2 mg/kg, route intravenous. The series is classed as ADME, organism-based, Canis lupus familiaris. Summed up:
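Dogs received the compound intravenously only, in PEG400:water 80:20. Total plasma exposure (AUC_tot) is reported in nM h.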

Series [2] deals with Mus musculus. The series can be described thus: Antiinflammatory activity in BALB/c mouse assessed as inhibition of LPS-induced TNFalpha release at 100 mg/kg, po administered for 5 hrs before LPS challenge measured after 6.5 hrs post dose by ELISA. Type of series: functional. The method in brief: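 BALB/c female mice, 6–8 weeks old, n = 7–8 per treatment. Compounds given by oral gavage at 30 and 100 mg/kg in PEG400/HCl/Tween80/water; controls received vehicle alone. Five hours later, E. coli O111:B4 LPS 50 µg/kg ip. Serum collected 90 min after LPS, TNF-α measured by ELISA. Drug exposure sampled 6.5 h post-dose. Mean ± standard error.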
A general note: ELISA stands for enzyme-linked immunosorbent assay.

Series [3] is described as follows: Volume of distribution at steady state in mouse at 2 mg/kg, iv and 10 mg/kg, po. As to conditions: in vivo, read-out: Vdss. The series is classed as ADME, organism-based.
Series [4] relates to Rattus norvegicus. The experiment in a line: Total AUC in rat at 2 mg/kg, iv and 10 mg/kg, po. The series is classed as ADME, organism-based. As to conditions: in vivo.
The nature of series [5]: Cmax in rat at 2 mg/kg, iv and 10 mg/kg, po. The series is classed as ADME, organism-based. The conditions noted are these: in vivo.
The target of series [6] is T1, Inhibitor of nuclear factor kappa-B kinase subunit beta (Homo sapiens, UniProt O14920).
T1 sequence (O14920 whole entry): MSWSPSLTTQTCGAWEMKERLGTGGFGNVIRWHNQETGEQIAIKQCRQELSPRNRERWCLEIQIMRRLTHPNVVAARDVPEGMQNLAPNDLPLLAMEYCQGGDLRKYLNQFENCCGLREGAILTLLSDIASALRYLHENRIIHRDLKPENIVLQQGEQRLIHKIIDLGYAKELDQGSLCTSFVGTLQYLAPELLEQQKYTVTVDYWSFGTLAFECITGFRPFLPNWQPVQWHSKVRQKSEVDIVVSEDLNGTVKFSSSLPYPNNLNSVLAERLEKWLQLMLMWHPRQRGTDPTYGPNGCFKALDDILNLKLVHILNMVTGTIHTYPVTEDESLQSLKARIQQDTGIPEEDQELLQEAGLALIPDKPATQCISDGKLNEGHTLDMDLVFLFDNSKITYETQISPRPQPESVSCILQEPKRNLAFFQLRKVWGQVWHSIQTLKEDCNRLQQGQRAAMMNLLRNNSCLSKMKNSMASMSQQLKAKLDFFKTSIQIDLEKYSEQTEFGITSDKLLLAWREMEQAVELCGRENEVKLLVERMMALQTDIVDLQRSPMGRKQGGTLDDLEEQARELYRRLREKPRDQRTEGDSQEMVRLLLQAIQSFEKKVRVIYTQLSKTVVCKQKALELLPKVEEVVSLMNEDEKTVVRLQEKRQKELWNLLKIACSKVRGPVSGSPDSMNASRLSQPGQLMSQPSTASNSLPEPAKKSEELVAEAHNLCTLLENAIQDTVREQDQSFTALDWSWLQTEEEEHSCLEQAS
The experiment in a line: Inhibition of IKK2. Summed up:
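IKK-2 added at room temperature to 50 µg/mL GST-IκBα with ATP in 25 mM Tris·HCl, pH 7.5, containing MgCl₂, phosphate salts, NaCl, KCl, 1 mM DTT, 5% glycerol and BSA. Stopped after 60 min with 33 mM EDTA. Phospho-IκBα read by fluorescence-polarization competition between an anti-phospho-IκBα antibody and a fluorescein-labelled phosphopeptide.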

Series [7] is described as follows: Mean residence time in mouse at 2 mg/kg, iv and 10 mg/kg, po. As to conditions: in vivo. The series is classed as ADME, organism-based.
Series [8] deals with Mitogen-activated protein kinase 10 (Homo sapiens) (UniProt P53779). The series can be described thus: Residual activity at JNK3 at 10 uM relative to control.
Mitogen-activated protein kinase 10 (Homo sapiens), sequence (P53779 whole entry): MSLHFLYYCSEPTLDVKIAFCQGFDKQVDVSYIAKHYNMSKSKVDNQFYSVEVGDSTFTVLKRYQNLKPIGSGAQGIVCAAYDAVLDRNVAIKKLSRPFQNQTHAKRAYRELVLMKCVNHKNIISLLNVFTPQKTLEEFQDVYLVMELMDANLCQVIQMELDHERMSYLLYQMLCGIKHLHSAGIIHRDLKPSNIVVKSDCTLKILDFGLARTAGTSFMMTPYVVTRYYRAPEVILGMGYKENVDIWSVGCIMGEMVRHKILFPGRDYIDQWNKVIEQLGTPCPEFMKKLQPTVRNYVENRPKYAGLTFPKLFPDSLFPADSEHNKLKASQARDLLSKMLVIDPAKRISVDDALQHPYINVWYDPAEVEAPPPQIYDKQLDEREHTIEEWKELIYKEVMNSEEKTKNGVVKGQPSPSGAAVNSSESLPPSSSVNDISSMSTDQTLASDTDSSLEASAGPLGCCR
The nature of series [9]: Half life in mouse at 2 mg/kg, iv and 10 mg/kg, po. Type of series: ADME, organism-based. The conditions noted are these: in vivo.
The test system of series [10] is Mus musculus. The series can be described thus: Total AUC in mouse at 2 mg/kg, iv and 10 mg/kg, po. As to conditions: in vivo. The series is classed as ADME, organism-based.
Series [11] in a line: Volume of distribution at steady state in rat at 2 mg/kg, iv and 10 mg/kg, po. The series is classed as ADME, organism-based. As to conditions: in vivo, read-out: Vdss.
Series [12] deals with PBMC. The experiment in a line: Antiinflammatory activity in human PBMC assessed as inhibition of LPS-induced TNFalpha release treated for 5 mins before LPS challenge measured after 6 hrs by ELISA. Type of series: functional, cell-based. The method in brief:
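PBMCs purified from heparinized healthy-volunteer blood by Ficoll-Hypaque gradient and suspended at 5 × 10⁶/mL in RPMI with 10% FBS. Cells preincubated with compound (0.2% DMSO) for 5 min at room temperature. LPS added from a 200 ng/mL stock, then 6 h at 37 °C. Medium TNF-α measured by ELISA. IC50 by linear regression.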

The nature of series [13]: Half life in dog at 2 mg/kg, iv. The series is classed as ADME, organism-based, Canis lupus familiaris. The arrangement: dose 2 mg/kg, route intravenous. The conditions noted are these: in vivo. The method in brief:
(§1)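 Dog pharmacokinetics, iv dosing only, in vehicle PEG400:water 80:20.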

Series [14] can be described thus: Tmax in mouse at 2 mg/kg, iv and 10 mg/kg, po. The series is classed as ADME, organism-based. The conditions noted are these: in vivo.
Series [15] can be described thus: Clearance in rat at 2 mg/kg, iv and 10 mg/kg, po. Type of series: ADME, organism-based. The conditions noted are these: in vivo.
Series [16] deals with T2, Inhibitor of nuclear factor kappa-B kinase subunit alpha (Homo sapiens, UniProt O15111).
T2 sequence (O15111 whole entry): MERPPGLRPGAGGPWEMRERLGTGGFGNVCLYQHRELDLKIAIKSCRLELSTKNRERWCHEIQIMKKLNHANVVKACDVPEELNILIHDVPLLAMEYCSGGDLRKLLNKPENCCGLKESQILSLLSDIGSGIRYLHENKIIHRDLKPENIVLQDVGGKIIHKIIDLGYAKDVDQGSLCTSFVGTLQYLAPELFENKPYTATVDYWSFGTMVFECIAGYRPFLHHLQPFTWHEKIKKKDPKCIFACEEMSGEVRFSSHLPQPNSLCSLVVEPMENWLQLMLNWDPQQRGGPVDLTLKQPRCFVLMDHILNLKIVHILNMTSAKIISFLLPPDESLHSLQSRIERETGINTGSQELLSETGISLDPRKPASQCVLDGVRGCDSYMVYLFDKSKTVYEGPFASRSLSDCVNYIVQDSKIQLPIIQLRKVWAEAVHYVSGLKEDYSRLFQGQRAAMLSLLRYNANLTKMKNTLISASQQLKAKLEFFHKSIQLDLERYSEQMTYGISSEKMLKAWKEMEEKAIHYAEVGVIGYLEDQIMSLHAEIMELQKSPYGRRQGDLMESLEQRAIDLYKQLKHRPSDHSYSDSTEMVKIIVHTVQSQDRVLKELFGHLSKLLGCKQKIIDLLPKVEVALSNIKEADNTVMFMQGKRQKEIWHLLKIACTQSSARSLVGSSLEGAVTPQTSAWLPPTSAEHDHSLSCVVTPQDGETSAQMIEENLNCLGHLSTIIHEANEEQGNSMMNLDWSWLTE
The series can be described thus: Inhibition of IKK1.

The nature of series [17]: Tmax in rat at 2 mg/kg, iv and 10 mg/kg, po. The series is classed as ADME, organism-based. As to conditions: in vivo.
Series [18] is described as follows: Volume of distribution at steady state in dog at 2 mg/kg, iv. The series is classed as ADME, organism-based, Canis lupus familiaris. The arrangement: dose 2 mg/kg, route intravenous. As to conditions: in vivo, read-out: Vdss. Summed up: as §1
A short description of series [19]: Oral bioavailability in rat at 10 mg/kg. The conditions noted are these: in vivo. The series is classed as ADME, organism-based.

The term inhibition in vivo denotes the drop in the measured response relative to a control, in per cent. As usually defined, the Cmax is the maximum level reached in the sampled fluid or tissue. A word on the IC50: it is the concentration needed to halve the response being measured. As a reminder, the MRT is a mean duration of stay, worked out from the concentration-time curve. A word on the half-life: it is how long it takes for the measured level to halve. Read a low half-life as fast loss. As a reminder, the Tmax is the time from dosing to the highest level. By bioavailability is commonly meant the share of a dose that reaches the circulation, judged against a reference dose that is usually intravenous. A lower bioavailability goes with poor availability. For the compound `CCNc1nc2sc(-c3cccc([C@H](C)NC(C)=O)c3)nc2c2c1ncn2C`, the AUC in [1] worked out at 1980 nM; in series [4] it was 4.63 µM; in series [10] it was 3000 nM. Also, in series [2], the inhibition in vivo at 100 mg/kg turned out to be 75%. Moreover, the Vd in series [3] was determined as 1.5 L/kg; in series [11] it was 2.3 L/kg; in series [18] it was 3.1 L/kg. Besides, the Cmax in [5] amounted to 1650 nM. In addition, the IC50 in series [6] stood at 19 nM; in [12] it was 220 nM; in [16], 420 nM. The mean residence time (MRT) in series [7] is 2.9 h. For the same compound, the residual activity in [8] was less than 10%. The values for the half-life in series [9] and in series [13] were 1.9 h and 0.7 h, respectively. The time of peak concentration (Tmax) in [14] was found to be 0.5 h; in series [17] it was 2 h. Also, in series [15], the clearance is 63 mL/min/kg. For the same compound, the bioavailability in series [19] stood at 88%.
